Data as given in ChEMBL document CHEMBL1221219, “Selective blockade of 2-arachidonoylglycerol hydrolysis produces cannabinoid behavioral effects” (Nat Chem Biol, 2009).
Active and inactive are the calls of the source. The calls are words filed in the database; no cut-off is given here.

How the values were obtained:
[1] = system: Mus musculus; assay: Analgesic activity against CB1 receptor deficient C57B1/6J mouse at 16 mg/kg, ip; assay type: functional, organism-based; design: dose 16 mg/kg
In short: (§1)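 Male C57Bl/6J mice, 6-8 weeks, 20-26 g, given 16 mg kg^-1 i.p. in 4:1 v/v PEG300:Tween80 at 4 μl g^-1; vehicle controls received PEG300:Tween80 alone. Cannabinoid effects were scored in the tetrad test.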

[2] = system: Mus musculus; assay: Inhibition of MAGL in C57B1/6J mouse brain membrane at 4 mg/kg, ip after 4 hrs by competitive activity-based protein profiling method relative to control; assay type: functional; conditions: route intraperitoneal
In short: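 Male C57Bl/6J mice (6-8 weeks, 20-26 g) dosed i.p. in 4:1 v/v PEG300:Tween80 vehicle at 4 ul g^-1; killed 4 h post-dose. Brain membrane proteomes were then labelled with FP-rhodamine (2 μM, 30 min, room temperature), resolved by SDS-PAGE and scanned in-gel for fluorescence. MAGL signal was compared with vehicle-treated controls.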

[3] = system: Mus musculus; assay: Inhibition of MAGL in orally dosed C57B1/6J mouse brain membrane after 4 hrs; assay type: functional, organism-based
In short: (§2)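 Oral dosing used male C57Bl/6J mice (6-8 weeks) given inhibitor in PEG300 vehicle at 4 ul g^-1, handled as for i.p. dosing. Brains were taken 4 h later for analysis of brain membrane hydrolase activity.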

[4] = system: Mus musculus; assay: Inhibition of FAAH in C57B1/6J mouse brain membrane assessed as elevated level of anandamide at 10 mg/kg, ip by competitive activity-based protein profiling method; assay type: functional, organism-based; design: dose 10 mg/kg
[5] = system: Mus musculus; assay: Change in monoacylglycerol level in C57B1/6J mouse brain at 16 mg/kg, ip by LC-MS; assay type: functional, organism-based; design: dose 16 mg/kg
In short: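 Mice received 16 mg kg^-1 i.p. in 4:1 PEG300:Tween80 and were killed at 0.5, 1, 2, 4, 8 and 24 h. Brain lipids, including N-acylethanolamines, MAGs, free fatty acids and arachidonic acid, were measured by LC-MS.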

[6] = system: Mus musculus; assay: Change in monopalmitoylglycerol levels in intraperitoneally dosed C57B1/6J mouse brain by LC-MS; assay type: functional, organism-based
In short: (§3)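 Male C57Bl/6J mice given 4, 8, 16 or 40 mg kg^-1 i.p. in 4:1 PEG300:Tween80 at 4 μl g^-1, or vehicle, and killed after 4 h. Whole-brain lipids were quantified by LC-MS.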

[7] = biological target: Cannabinoid receptor 1 (Homo sapiens) (UniProt P21554); assay: Displacement of [3H]rimonabant from CB1 in cerebellar membrane after 90 mins by liquid scintillation; assay type: cell membranes; conditions: Cerebellum
[8] = system: Mus musculus; assay: Inhibition of […] in C57B1/6J mouse brain membrane assessed as residual 2-AG hydrolysis activity at 16 mg/kg, ip after 4 hrs relative to control; assay type: functional; conditions: route intraperitoneal
In short: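 Brain membranes from mice given 4-40 mg kg^-1 i.p. for 4 h were assayed for 2-AG hydrolysis by LC-MS substrate assay. Activity is expressed relative to vehicle control.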

[9] = system: Mus musculus; assay: Inhibition of CG167 in C57B1/6J mouse brain membrane at 16 mg/kg, ip after 4 hrs by competitive activity-based protein profiling-MudPIT method; assay type: functional, organism-based; design: dose 16 mg/kg
In short: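 Mice were dosed 16 mg kg^-1 i.p. or vehicle and killed at 4 h. Brain membrane proteomes were labelled with FP-biotin, avidin-enriched, trypsin-digested on bead, analysed by multidimensional LC-MS and identified by SEQUEST.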

[10] = system: Mus musculus; assay: Inhibition of FAAH in orally dosed C57B1/6J mouse brain membrane after 4 hrs; assay type: functional, organism-based; in short: as §2
[11] = biological target: T1, Cytosolic phospholipase A2 (Homo sapiens) (UniProt P47712); assay: Inhibition of recombinant cPLA2 4a expressed in HEK293 cells assessed as hydrolysis of PAPC to arachidonic acid at 20 uM TLC assay; assay type: cell-based
T1 sequence (whole entry): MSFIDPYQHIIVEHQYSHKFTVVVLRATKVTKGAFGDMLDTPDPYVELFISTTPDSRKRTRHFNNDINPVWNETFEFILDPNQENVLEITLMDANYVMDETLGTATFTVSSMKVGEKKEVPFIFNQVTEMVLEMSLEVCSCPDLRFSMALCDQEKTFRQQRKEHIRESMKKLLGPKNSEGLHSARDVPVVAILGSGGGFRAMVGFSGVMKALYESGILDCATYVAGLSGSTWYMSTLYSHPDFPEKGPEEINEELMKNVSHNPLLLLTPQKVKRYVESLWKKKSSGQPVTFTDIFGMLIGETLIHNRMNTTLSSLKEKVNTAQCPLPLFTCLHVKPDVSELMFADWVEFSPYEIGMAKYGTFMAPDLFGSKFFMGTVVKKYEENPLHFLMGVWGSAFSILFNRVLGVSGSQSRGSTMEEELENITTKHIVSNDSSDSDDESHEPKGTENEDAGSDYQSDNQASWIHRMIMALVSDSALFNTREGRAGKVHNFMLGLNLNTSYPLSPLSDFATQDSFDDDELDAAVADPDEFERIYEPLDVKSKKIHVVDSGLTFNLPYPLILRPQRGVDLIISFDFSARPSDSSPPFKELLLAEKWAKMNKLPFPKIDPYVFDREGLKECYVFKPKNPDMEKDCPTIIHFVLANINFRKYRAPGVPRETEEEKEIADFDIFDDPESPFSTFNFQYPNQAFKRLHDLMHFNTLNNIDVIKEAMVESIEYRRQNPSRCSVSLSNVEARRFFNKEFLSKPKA

[12] = biological target: T2, Monoglyceride lipase (Mus musculus) (UniProt O35678); conditions: C57B1/6J, Brain, Membrane, 50 nM
T2 sequence (whole entry): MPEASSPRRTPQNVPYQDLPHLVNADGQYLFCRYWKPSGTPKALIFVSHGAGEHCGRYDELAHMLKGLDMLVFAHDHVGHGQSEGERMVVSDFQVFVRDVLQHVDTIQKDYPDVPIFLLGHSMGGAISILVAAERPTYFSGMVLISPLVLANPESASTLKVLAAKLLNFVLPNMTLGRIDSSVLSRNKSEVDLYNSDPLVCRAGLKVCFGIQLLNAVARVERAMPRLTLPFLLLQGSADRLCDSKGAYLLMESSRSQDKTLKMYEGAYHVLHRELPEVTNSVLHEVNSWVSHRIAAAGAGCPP

[13] = system: Mus musculus; assay: Decrease in arachidonic acid levels in intraperitoneally dosed C57B1/6J mouse brain after 4 hrs by LC-MS; assay type: functional, organism-based; in short: as §3
[14] = system: Mus musculus; assay: Inhibition of LYPLA3 in C57B1/6J mouse brain membrane at 16 mg/kg, ip after 4 hrs by competitive activity-based protein profiling-MudPIT method; assay type: functional, organism-based; design: dose 16 mg/kg
In short: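 After i.p. dosing in 4:1 PEG300:Tween80, male C57Bl/6J mice were killed at 4 h. Brain membrane proteomes from treated and vehicle mice were labelled with FP-biotin. Labelled proteins were enriched on avidin, digested on-bead with trypsin and analysed by multidimensional LC-MS. Proteins were identified by SEQUEST, and dosed samples were compared with vehicle.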

[15] = system: Mus musculus; assay: Change in oleic acid in intraperitoneally dosed C57B1/6J mouse brain by LC-MS; assay type: functional, organism-based; in short: as §3
[16] = biological target: T1, Cytosolic phospholipase A2 (Homo sapiens); assay: Inhibition of recombinant cPLA2 4a expressed in HEK293 cells at 20 uM by FP-rhodamine labeling method; assay type: cell-based
[17] = system: Mus musculus; assay: Induction of hypomotility in C57B1/6J mouse at 16 mg/kg, ip; assay type: functional, organism-based; design: dose 16 mg/kg; in short: as §1

Chain of Cannabinoid receptor 1 (Homo sapiens) (P21554 whole entry): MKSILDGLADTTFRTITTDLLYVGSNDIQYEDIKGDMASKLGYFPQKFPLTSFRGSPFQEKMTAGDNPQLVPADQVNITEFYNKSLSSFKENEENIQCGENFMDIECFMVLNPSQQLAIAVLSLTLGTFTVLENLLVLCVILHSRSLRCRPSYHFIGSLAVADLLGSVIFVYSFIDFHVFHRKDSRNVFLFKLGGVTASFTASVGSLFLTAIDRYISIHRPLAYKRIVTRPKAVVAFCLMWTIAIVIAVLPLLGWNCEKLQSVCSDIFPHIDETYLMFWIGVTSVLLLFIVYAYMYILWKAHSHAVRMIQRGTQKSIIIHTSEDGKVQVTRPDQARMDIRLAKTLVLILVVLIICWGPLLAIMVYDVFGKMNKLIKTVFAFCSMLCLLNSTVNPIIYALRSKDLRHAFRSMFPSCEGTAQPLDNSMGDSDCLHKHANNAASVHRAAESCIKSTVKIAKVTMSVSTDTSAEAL

Compound: O=C(Oc1ccc([N+](=O)[O-])cc1)N1CCC(C(O)(c2ccc3c(c2)OCO3)c2ccc3c(c2)OCO3)CC1
- Activity [1]: inactive
- fold change (FC) [2]: 5
- inhibition [3]: Active
- inhibition [4]: Active
- Activity [5]: inactive
- Activity [6]: inactive
- Activity [7]: inactive
- Activity [8]: 35%
- inhibition [9]: inactive
- inhibition [10]: Active
- inhibition [11]: inactive
- inhibition [12]: Active
- Activity [13]: Active
- inhibition [14]: inactive
- Activity [15]: inactive
- inhibition [16]: inactive
- Activity [17]: Active
